Reference: ChEMBL document CHEMBL1123453, “Quinazoline antifolates inhibiting thymidylate synthase: benzoyl ring modifications” (J Med Chem, 1986)

Assays:
Dihydrofolate reductase = molecular target: T1, Dihydrofolate reductase (Mus musculus, UniProt P00375); experiment: The compound was evaluated in vitro for inhibition of purified L1210 dihydrofolate reductase
T1 sequence (P00375 whole entry): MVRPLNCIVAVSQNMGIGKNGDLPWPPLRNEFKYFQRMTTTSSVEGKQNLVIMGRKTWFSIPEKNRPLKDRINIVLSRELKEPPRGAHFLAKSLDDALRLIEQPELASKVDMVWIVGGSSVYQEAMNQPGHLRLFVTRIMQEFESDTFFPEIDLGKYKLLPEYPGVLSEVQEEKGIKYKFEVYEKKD

L1210 = experiment: The compound was evaluated for the inhibition of growth of L1210 cells in culture; format: functional, cell-based; details: Mus musculus
Method in brief: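 L1210 cells grown in culture; growth inhibition reported as the ID50 in μM.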

Thymidylate synthase [1] = molecular target: T2, Thymidylate synthase (Mus musculus, UniProt P07607); experiment: In vitro inhibition of L1210 thymidylate synthase
Method in brief: (§1)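 Thymidylate synthase purified from L1210 cells; IC50 determined, with CB3717 assayed as the reference control alongside each compound.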

Thymidylate synthase [2] = molecular target: T2, Thymidylate synthase; experiment: In vitro inhibition of L1210 thymidylate synthase with CB3717 as control; method in brief: as §1

T2 sequence (P07607 whole entry): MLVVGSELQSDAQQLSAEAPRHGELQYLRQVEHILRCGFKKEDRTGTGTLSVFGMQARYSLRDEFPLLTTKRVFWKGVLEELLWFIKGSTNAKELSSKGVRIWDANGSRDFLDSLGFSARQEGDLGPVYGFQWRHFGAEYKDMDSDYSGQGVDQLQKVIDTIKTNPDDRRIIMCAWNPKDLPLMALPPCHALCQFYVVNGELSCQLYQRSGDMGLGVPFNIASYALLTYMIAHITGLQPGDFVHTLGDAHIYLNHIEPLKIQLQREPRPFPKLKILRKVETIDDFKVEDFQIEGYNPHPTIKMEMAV

| IC50 (Dihydrofolate reductase) [µM] | IC50 (L1210) [µM] | IC50 (Thymidylate synthase [1]) [µM] | IC50 (Thymidylate synthase [2]) [µM] | Structure (SMILES) |
| --- | --- | --- | --- | --- |
| 25 | 24 | 0.4 | 0.019 | C#CCN(Cc1ccc2nc(N)nc(O)c2c1)c1ccc(C(=O)NC(CCC(=O)O)C(=O)O)c(C)c1 (configuration not stated) |
|  | 7 |  |  | C#CCN(Cc1ccc2[nH]c(N)nc(=O)c2c1)c1ccc(C(=O)NC(CCC(=O)O)C(=O)O)cc1 (configuration not stated) |
| 3 | 37 | > 5 | 0.0144 | C#CCN(Cc1ccc2nc(N)nc(O)c2c1)c1c(Cl)cc(C(=O)NC(CCC(=O)O)C(=O)O)cc1Cl (configuration not stated) |
| 3 | 72 | 5 | 0.0144 | C#CCN(Cc1ccc2nc(N)nc(O)c2c1)c1ccc(C(=O)NC(CCC(=O)O)C(=O)O)cc1Cl (configuration not stated) |
| 11 | 12 | 0.03 | 0.014 | C#CCN(Cc1ccc2nc(N)nc(O)c2c1)c1ccc(C(=O)NC(CCC(=O)O)C(=O)O)c(Cl)c1 (configuration not stated) |
